According to ChEMBL document CHEMBL1148687, “Identification of a novel 4-aminomethylpiperidine class of M3 muscarinic receptor antagonists and structural insight into their M3 selectivity” (J Med Chem, 2006):

Experiments:
[1] = biological target: T1, Muscarinic acetylcholine receptor M3 (Homo sapiens, UniProt P20309); assay: Inhibition of [3H]NMS binding to human cloned M3 receptor expressed in CHO cells; assay type: cell-based
How it was run: (§1)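 Competition against specific [3H]-NMS binding on membranes of CHO cells expressing cloned human receptor subtypes. Assay buffer 50 mM Tris-HCl, 10 mM MgCl2, 1 mM EDTA, pH 7.4, highest final concentration 10 µM.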
Target sequence in this assay (P20309 whole entry): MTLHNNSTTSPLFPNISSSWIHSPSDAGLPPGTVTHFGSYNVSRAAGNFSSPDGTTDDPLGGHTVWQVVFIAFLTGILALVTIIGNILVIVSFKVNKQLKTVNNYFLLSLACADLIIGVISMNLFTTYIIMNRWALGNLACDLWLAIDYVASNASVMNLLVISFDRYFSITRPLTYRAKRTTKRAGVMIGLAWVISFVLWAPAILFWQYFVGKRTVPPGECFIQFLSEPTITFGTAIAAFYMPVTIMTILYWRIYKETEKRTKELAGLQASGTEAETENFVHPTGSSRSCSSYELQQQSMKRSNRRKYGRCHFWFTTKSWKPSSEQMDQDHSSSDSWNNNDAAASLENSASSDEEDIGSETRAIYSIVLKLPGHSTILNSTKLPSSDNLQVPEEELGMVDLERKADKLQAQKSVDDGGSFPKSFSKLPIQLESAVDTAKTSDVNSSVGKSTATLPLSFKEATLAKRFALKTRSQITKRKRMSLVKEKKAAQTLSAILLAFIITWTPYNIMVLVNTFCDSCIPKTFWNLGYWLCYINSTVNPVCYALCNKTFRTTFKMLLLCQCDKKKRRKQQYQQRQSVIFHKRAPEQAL

[2] = biological target: T2, Muscarinic acetylcholine receptor M1 (Homo sapiens, UniProt P11229); assay: Inhibition of [3H]NMS binding to human cloned M1 receptor expressed in CHO cells; assay type: cell-based; how it was run: as §1
T2 sequence (P11229 whole entry): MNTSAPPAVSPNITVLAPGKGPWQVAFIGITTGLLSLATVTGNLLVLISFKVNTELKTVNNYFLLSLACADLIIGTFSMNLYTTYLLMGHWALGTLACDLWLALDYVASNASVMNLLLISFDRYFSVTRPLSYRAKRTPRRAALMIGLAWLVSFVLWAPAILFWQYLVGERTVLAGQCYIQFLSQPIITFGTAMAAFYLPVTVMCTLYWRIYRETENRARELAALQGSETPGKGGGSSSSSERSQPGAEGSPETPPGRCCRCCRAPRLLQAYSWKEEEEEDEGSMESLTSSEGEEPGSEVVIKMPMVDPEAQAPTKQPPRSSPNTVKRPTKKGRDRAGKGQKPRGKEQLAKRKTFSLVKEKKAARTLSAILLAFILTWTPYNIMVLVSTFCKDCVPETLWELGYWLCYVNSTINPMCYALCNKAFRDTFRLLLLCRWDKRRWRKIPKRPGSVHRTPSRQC

[3] = biological target: T3, Muscarinic acetylcholine receptor M4 (Homo sapiens, UniProt P08173); assay: Inhibition of [3H]NMS binding to human cloned M4 receptor expressed in CHO cells; assay type: cell-based; how it was run: as §1
T3 sequence (P08173 whole entry): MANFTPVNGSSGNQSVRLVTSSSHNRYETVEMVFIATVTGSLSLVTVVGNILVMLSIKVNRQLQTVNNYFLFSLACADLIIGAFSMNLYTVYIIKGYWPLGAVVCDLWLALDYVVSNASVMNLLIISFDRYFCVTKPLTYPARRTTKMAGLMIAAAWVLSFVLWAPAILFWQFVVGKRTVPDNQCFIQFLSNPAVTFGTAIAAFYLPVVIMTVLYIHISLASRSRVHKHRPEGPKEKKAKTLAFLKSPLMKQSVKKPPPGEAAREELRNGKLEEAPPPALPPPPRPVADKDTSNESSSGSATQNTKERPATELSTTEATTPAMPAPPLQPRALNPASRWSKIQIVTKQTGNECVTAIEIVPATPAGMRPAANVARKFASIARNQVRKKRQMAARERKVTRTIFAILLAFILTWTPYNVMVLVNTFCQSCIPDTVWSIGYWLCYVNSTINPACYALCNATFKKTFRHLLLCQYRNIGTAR

[4] = biological target: T4, Muscarinic acetylcholine receptor M5 (Homo sapiens, UniProt P08912); assay: Inhibition of [3H]NMS binding to human cloned M5 receptor expressed in CHO cells; assay type: cell-based; how it was run: as §1
T4 sequence (P08912 whole entry): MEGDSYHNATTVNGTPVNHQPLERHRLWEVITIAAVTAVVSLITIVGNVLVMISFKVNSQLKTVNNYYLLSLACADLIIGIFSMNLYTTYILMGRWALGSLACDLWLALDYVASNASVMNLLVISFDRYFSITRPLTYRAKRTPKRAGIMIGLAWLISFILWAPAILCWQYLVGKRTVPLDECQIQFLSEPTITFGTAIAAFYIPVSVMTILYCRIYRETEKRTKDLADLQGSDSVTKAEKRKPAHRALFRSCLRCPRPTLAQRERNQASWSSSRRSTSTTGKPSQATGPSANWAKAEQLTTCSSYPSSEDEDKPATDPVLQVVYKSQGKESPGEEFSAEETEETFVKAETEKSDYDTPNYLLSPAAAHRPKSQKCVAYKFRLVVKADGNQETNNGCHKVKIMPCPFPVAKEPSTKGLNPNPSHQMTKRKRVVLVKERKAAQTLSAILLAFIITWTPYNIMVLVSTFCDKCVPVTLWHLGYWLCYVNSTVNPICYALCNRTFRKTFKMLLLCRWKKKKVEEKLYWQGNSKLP

[5] = biological target: Muscarinic acetylcholine receptor M3 (Rattus norvegicus) (UniProt P08483); assay: (§2) Antagonist activity at M3 receptor assessed as inhibition of carbachol-induced contraction of rat trachea; assay type: functional
How it was run: (§3)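 Contraction of isolated rat trachea evoked by carbachol, antagonist given at several doses. Four experiments per dose, reported as mean ± SEM. Schild regression analysis applied to the data.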

[6] = biological target: Muscarinic acetylcholine receptor M3 (Rattus norvegicus, UniProt P08483); assay: as §2; assay type: functional; conditions: read-out: pA2 (converted); how it was run: as §3
[7] = biological target: T5, Muscarinic acetylcholine receptor M2 (Rattus norvegicus, UniProt P10980); assay: Antagonist activity at M2 receptor assessed as inhibition of carbachol-induced bradycardia in rat atria; assay type: functional; conditions: read-out: pA2 (converted)
T5 sequence (P10980 whole entry): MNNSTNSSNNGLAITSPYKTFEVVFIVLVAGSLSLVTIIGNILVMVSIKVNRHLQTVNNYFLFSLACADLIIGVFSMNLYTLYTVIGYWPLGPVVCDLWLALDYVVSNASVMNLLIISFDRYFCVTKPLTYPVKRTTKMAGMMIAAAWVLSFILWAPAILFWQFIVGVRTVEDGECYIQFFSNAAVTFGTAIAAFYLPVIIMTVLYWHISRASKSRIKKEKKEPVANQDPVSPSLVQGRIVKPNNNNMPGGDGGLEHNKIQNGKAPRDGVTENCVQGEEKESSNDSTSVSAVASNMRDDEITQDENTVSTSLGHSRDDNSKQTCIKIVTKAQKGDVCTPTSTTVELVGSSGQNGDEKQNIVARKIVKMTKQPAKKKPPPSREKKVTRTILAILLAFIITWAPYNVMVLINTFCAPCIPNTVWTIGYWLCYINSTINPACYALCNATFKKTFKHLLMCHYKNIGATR
How it was run: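 Isolated rat right atria, bradycardia evoked by carbachol, antagonist given at several doses. Four experiments per dose, reported as mean ± SEM. Potency obtained by Schild regression analysis.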

[8] = biological target: T1, Muscarinic acetylcholine receptor M3; assay: Inhibition of [3H]NMS binding to human cloned M3 receptor expressed in CHO cells at 1 uM; assay type: cell-based
Target sequence in this assay (P20309 whole entry, looked up): as the sequence (P20309 whole entry) above

Muscarinic acetylcholine receptor M3 (Rattus norvegicus, UniProt P08483), sequence (P08483 whole entry): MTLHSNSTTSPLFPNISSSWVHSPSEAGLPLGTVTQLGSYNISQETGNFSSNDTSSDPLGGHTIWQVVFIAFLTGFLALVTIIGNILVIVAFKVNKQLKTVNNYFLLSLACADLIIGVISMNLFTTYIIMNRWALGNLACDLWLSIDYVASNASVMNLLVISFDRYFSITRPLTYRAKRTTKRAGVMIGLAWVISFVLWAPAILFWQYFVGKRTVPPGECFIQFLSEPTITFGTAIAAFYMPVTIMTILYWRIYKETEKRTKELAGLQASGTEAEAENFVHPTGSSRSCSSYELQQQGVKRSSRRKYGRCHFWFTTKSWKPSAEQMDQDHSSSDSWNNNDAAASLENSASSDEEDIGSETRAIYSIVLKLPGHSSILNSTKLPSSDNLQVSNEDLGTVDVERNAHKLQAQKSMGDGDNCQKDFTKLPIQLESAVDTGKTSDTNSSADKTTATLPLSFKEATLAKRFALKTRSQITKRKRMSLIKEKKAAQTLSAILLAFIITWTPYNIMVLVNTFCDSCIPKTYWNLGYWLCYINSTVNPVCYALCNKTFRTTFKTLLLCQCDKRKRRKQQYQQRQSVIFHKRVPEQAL
Muscarinic acetylcholine receptor M3 (Rattus norvegicus), sequence (P08483 whole entry, looked up): as the sequence (P08483 whole entry) above

Structure (SMILES) | Ki [1] [nM] | Ki [2] [nM] | Ki [3] [nM] | Ki [4] [nM] | Activity [5] | Kb [6] [nM] | Kb [7] [nM] | inhibition [8] [%]
O=C(NCC1CCNCC1)[C@H]1CCCN1C(=O)[C@@H]1C[C@@H](O)CN1C(=O)CC(c1ccc(F)cc1)(c1ccc(F)cc1)c1ccc(F)cc1 | 0.3 | 170 | 42 | 3500 | Dose-dependent effect | 0.224 | 204 | 
O=C(NC[C@H]1CCCNC1)[C@H]1CCCN1C(=O)[C@@H]1CCCN1C(=O)CC(c1ccccc1)(c1ccccc1)c1ccccc1 | 99 | > 2500 | > 1700 | > 5000 |  |  |  | 74
CN1CCC(CNC(=O)[C@H]2CCCN2C(=O)[C@@H]2C[C@@H](O)CN2C(=O)CC(c2ccc(F)cc2)(c2ccc(F)cc2)c2ccc(F)cc2)CC1 | 0.51 | 270 | 41 | 1600 |  |  |  | 
O=C(NC[C@@H]1CCCNC1)[C@H]1CCCN1C(=O)[C@@H]1C[C@@H](O)CN1C(=O)CC(c1ccccc1)(c1ccccc1)c1ccccc1 | 3.7 | > 2600 | 290 | > 5100 |  |  |  | 
CC(C)NC(=O)[C@H]1CCCN1C(=O)[C@@H]1C[C@@H](O)CN1C(=O)CC(c1ccc(F)cc1)(c1ccc(F)cc1)c1ccc(F)cc1 | 2.4 | 800 | 180 | > 5400 |  |  |  | 
O=C(NC[C@@H]1CCCNC1)[C@H]1CCCN1C(=O)[C@@H]1C[C@@H](O)CN1C(=O)CC(c1ccc(F)cc1)(c1ccc(F)cc1)c1ccc(F)cc1 | 0.39 | 300 | 39 | 1700 |  |  |  | 
O=C(NCC1CCN(CC2CCCC2)CC1)[C@H]1CCCN1C(=O)[C@@H]1C[C@@H](O)CN1C(=O)CC(c1ccc(F)cc1)(c1ccc(F)cc1)c1ccc(F)cc1 | 0.19 | 71 | 11 | 940 |  |  |  | 
O=C(NCCC1CCNCC1)[C@H]1CCCN1C(=O)[C@@H]1C[C@@H](O)CN1C(=O)CC(c1ccc(Cl)cc1)(c1ccc(Cl)cc1)c1ccc(Cl)cc1 | 1.2 | 260 | 24 | 950 |  |  |  | 
O=C(NC[C@@H]1CCCNC1)[C@H]1CCCN1C(=O)[C@@H]1C[C@@H](O)CN1C(=O)CC(c1ccc(Cl)cc1)(c1ccc(Cl)cc1)c1ccc(Cl)cc1 | 1.6 | 460 | 120 | 2700 |  |  |  | 
O=C(NCC1CCN(CC2CCC2)CC1)[C@H]1CCCN1C(=O)[C@@H]1C[C@@H](O)CN1C(=O)CC(c1ccc(F)cc1)(c1ccc(F)cc1)c1ccc(F)cc1 | 0.53 | 220 | 31 | 3100 |  |  |  | 
O=C(NCC1CCNCC1)[C@H]1CCCN1C(=O)[C@@H]1C[C@@H](O)CN1C(=O)CC(c1ccc(Cl)cc1)(c1ccc(Cl)cc1)c1ccc(Cl)cc1 | 0.39 | 93 | 53 | 2500 |  |  |  | 
O=C(NCCC1CCNCC1)[C@H]1CCCN1C(=O)[C@@H]1C[C@@H](O)CN1C(=O)CC(c1ccc(F)cc1)(c1ccc(F)cc1)c1ccc(F)cc1 | 0.48 | 300 | 29 | 1700 |  |  |  | 
CCN1CCC(CNC(=O)[C@H]2CCCN2C(=O)[C@@H]2C[C@@H](O)CN2C(=O)CC(c2ccc(F)cc2)(c2ccc(F)cc2)c2ccc(F)cc2)CC1 | 0.92 | 580 | 92 | 2800 |  |  |  | 
O=C(NCC1CCN(C2CCCC2)CC1)[C@H]1CCCN1C(=O)[C@@H]1C[C@@H](O)CN1C(=O)CC(c1ccc(F)cc1)(c1ccc(F)cc1)c1ccc(F)cc1 | 0.51 | 210 | 48 | 3200 |  |  |  | 
O=C(NCC1CCN(CC2CC2)CC1)[C@H]1CCCN1C(=O)[C@@H]1C[C@@H](O)CN1C(=O)CC(c1ccc(F)cc1)(c1ccc(F)cc1)c1ccc(F)cc1 | 0.17 | 65 | 20 | 1600 |  |  |  | 
O=C(NCC1CCNCC1)[C@H]1CCCN1C(=O)[C@@H]1C[C@@H](O)CN1C(=O)CC(c1ccccc1)(c1ccccc1)c1ccccc1 | 4.2 | 1800 | 480 | > 5100 |  |  |  | 
O=C(NCCC1CCNCC1)[C@H]1CCCN1C(=O)[C@@H]1C[C@@H](O)CN1C(=O)CC(c1ccccc1)(c1ccccc1)c1ccccc1 | 2.8 | 2000 | 150 | > 5100 |  |  |  | 
